A short description of data set [1]: Cytotoxicity against HUVEC assessed as cell growth inhibition by MTT assay. The conditions noted are these: human. The data set is classed as toxicity, cell-based. The procedure, abridged:
(§1)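 IC50 values were read from dose–response curves for compounds that gave above 60% inhibition in the initial test. HUVEC (ATCC CRL-1730) served as the normal cell line.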

Another data set concerns HepG2. In words: Selectivity index, ratio of IC50 for HUVEC to IC50 for human HepG2 cells. The procedure, abridged: (§2)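 SI is the IC50 in normal HUVEC divided by the IC50 of the same compound in the cancer cell line.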
The nature of data set [2]: Cytotoxicity against human MDA-MB-231 cells assessed as cell growth inhibition by MTT assay. The data set is classed as functional, cell-based. The procedure, abridged: as §1
Background: Tetrazolium dyes change colour on reduction, which living cells bring about.

Data set [3] in a line: Selectivity index, ratio of IC50 for HUVEC to IC50 for human MDA-MB-231 cells. The procedure, abridged:
as §2

The nature of data set [4]: Cytotoxicity against human HeLa cells assessed as cell growth inhibition by MTT assay. Type of data set: functional, cell-based. The procedure, abridged: as §1
Data set [5] can be described thus: Cytotoxicity against human PC3 cells assessed as cell growth inhibition by MTT assay. The data set is classed as functional, cell-based. To be noted: PC-3. The procedure, abridged:
as §1

Data set [6] is described as follows: Cytotoxicity against human HepG2 cells assessed as cell growth inhibition by MTT assay. The data set is classed as functional, cell-based. The procedure, abridged: as §1
The test system of a further data set is HeLa. In words: Selectivity index, ratio of IC50 for HUVEC to IC50 for human HeLa cells. The procedure, abridged: as §2
A further data set has as its system PC-3. In words: Selectivity index, ratio of IC50 for HUVEC to IC50 for human PC3 cells. The procedure, abridged:
as §2

Data set [7] deals with T1, DNA topoisomerase 1 (Homo sapiens) (UniProt P11387).
T1 sequence (whole entry): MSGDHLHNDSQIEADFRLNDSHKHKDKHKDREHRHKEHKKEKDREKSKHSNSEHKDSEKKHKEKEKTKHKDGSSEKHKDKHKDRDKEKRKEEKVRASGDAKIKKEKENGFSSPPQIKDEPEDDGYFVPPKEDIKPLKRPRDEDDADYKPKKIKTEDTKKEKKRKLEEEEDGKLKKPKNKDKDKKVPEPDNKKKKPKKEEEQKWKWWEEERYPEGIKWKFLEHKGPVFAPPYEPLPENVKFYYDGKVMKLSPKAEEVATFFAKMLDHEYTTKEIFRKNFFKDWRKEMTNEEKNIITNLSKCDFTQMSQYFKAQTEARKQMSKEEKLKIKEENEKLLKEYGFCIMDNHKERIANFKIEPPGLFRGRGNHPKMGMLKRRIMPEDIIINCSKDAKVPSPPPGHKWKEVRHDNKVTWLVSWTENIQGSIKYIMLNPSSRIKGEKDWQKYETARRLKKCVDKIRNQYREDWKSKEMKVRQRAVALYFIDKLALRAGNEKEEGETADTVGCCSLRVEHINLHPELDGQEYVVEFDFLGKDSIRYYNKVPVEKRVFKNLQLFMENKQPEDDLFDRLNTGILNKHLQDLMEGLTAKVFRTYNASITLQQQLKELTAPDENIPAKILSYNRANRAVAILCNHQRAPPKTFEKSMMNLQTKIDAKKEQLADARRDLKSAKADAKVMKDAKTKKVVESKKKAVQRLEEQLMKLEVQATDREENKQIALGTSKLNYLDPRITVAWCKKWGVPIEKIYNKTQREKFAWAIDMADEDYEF
Description: Inhibition of human DNA TOP1 assessed as suppression of supercoiled plasmid HOT1 relaxation at 10 to 20 uM preincubated with enzyme followed by substrate addition measured after 30 mins by ethidium bromide dye-based agarose gel electrophoresis. The procedure, abridged: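 Supercoiled plasmid pHOT1 was incubated with human topoisomerase I, with compound or camptothecin control at 10 and 20. Relaxation was resolved on a 1% agarose gel run with ethidium bromide, alongside supercoiled and relaxed DNA marker lanes.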

Data set [8] in a line: Cytotoxicity against HUVEC assessed as cell growth inhibition up to 100 uM by MTT assay. To be noted: human. Type of data set: toxicity, cell-based.

pIC50: −log10 of the molar value. Active and inactive are the calls of the source. No cut-off for these calls is given here.

Take `CCOC(=O)c1cc2c(nc1C(F)(F)F)nn1c(-c3ccc(Cl)cc3)cc(-c3ccccc3)nc21`: the Activity result in data set [1] is recorded as “Non-Toxic”.
As usually defined, the pIC50 is −log10 of the IC50, conventionally taken in molar units. As to `CCOC(=O)c1cc2c(nc1C(F)(F)F)nn1c(-c3ccc(F)cc3)cc(-c3cccs3)nc21`, the “Ratio IC50” value was 5.11 in the data set on HepG2, 5.02 in data set [3], 5.61 with HeLa and 5.68 in the data set on PC-3. The pIC50 was 4.77 in data set [2]; 4.82 in [4]; 4.82 in [5]; 4.77 in data set [6]; 4.07 in [1].
For the compound `CCOC(=O)c1cc2c(nc1C(F)(F)F)nn1c(-c3ccccc3C)cc(-c3cccs3)nc21`, the Activity result in [1] is listed as “Non-Toxic”.
On the same count and under the same terms, as for `CCOC(=O)c1cc2c(nc1C(F)(F)F)nn1c(-c3ccc(OC)cc3)cc(-c3ccccc3)nc21`, the entry is “Non-Toxic”.
On to `O=c1[nH]cc(F)c(=O)[nH]1` [FLUOROURACIL], for which the “Ratio IC50” value in the data set with HepG2 amounted to 44.22; in data set [3], 41.89; in the data set with HeLa, 49.75; in the data set with PC-3, 44.22. Further, the pIC50 is 5.72 in data set [2]; 5.80 in [4]; 5.74 in data set [5]; 5.74 in data set [6]; 4.10 in data set [1].
Consider `CCOC(=O)c1cc2c(nc1C(F)(F)F)nn1c(-c3ccc(OC(F)(F)F)cc3)cc(-c3cccs3)nc21`, for which the “Ratio IC50” value was determined as 7.13 in the data set with HepG2, 5.22 in data set [3], 5.58 in the data set on HeLa and 7.55 with PC-3. For the same compound, the pIC50 in [2] is 4.76; in data set [4] it was 4.79; in [5], 4.92; in data set [6], 4.90; in [1], 4.05.
Turning to `CCOC(=O)c1cc2c(nc1C(F)(F)F)nn1c(C(F)(F)F)cc(C)nc21`, the pIC50 in data set [2] is 4.61; in [4], 4.59; in [1] it was 4.05. The “Ratio IC50” value in data set [3] is reported as 3.62; with HeLa it was 3.44.
On to `CCOC(=O)c1cc2c(nc1C(F)(F)F)nn1c(-c3ccc[nH]3)cc(-c3ccccc3)nc21`, for which the “Ratio IC50” value with HepG2 turned out to be 6.43; in data set [3], 9.24; with HeLa, 7.26; in the data set with PC-3, 7.86. Further, in data set [7], the inhibition entry was “Active”. The pIC50 in [2] is 4.99; in data set [4] it was 4.88; in data set [5], 4.92; in data set [6], 4.83; in data set [1], 4.02.
With `CCOC(=O)c1cc2c(nc1C(F)(F)F)nn1c(-c3ccc(OC)cc3)cc(-c3ccc(OC)cc3)nc21`, the Activity result in data set [1] is reported as “Non-Toxic”.
For the compound `CCOC(=O)c1cc2c(nc1C(F)(F)F)nn1c(-c3ccc([N+](=O)[O-])cc3)cc(-c3ccccc3)nc21`, the “Ratio IC50” value in the data set with HepG2 is 6.39; in data set [3], 7.44; in the data set with HeLa, 4.98; in the data set with PC-3, 5.57. The pIC50 in [2] is 4.91; in data set [4] it was 4.74; in [5] it was 4.79; in data set [6] it was 4.85; in data set [1] it was 4.04.
For `CCOC(=O)c1cc2c(nc1C(F)(F)F)nn1c(C)cc(C)nc21`, the “Ratio IC50” value in the data set with HepG2 was found to be 4.67; in [3], 4.93; with HeLa, 5.45; in the data set with PC-3 it was 4.48. Moreover, the negative-log IC50 (pIC50) is 4.70 in data set [2]; 4.74 in [4]; 4.66 in data set [5]; 4.67 in [6]; 4.00 in [1].
Regarding `CCOC(=O)c1cc2c(nc1C(F)(F)F)nn1c(CC)cc(CC)nc21`, the Activity entry in data set [8] is “Non-Toxic”.
As to `CCOC(=O)c1cc2c(nc1C(F)(F)F)nn1c(-c3ccc(F)cc3)cc(-c3ccc(OC)cc3)nc21`, the “Ratio IC50” value in the data set with HepG2 came to 5.36; in data set [3], 5.02; in the data set on HeLa, 5.46; in the data set on PC-3 it was 5.43. Also, the pIC50 is 4.76 in data set [2]; 4.80 in data set [4]; 4.80 in data set [5]; 4.79 in [6]; 4.06 in data set [1].
In the case of `CCOC(=O)c1cc2c(nc1C(F)(F)F)nn1c(-c3ccccc3)cc(C)nc21`, the pIC50 in data set [2] is 4.54; in data set [4] it was 4.53; in data set [1] it was 4.04. The “Ratio IC50” value is listed as 3.18 in [3] and 3.05 in the data set with HeLa.
Regarding `CCOC(=O)c1cc2c(nc1C(F)(F)F)nn1ccc(C)nc21`, the “Ratio IC50” value came to 7.89 in the data set on HepG2, 7.7 in data set [3], 8.79 in the data set with HeLa and 8.17 with PC-3. Also, the inhibition entry in data set [7] is “Active”. The pIC50 in data set [2] is 4.92; in [4], 4.97; in [5], 4.94; in data set [6], 4.93; in [1], 4.03.
Turning to `CCOC(=O)c1cc2c(nc1C(F)(F)F)nn1c(-c3c(F)cc(OC)cc3F)cc(-c3cccs3)nc21`, the “Ratio IC50” value in the data set with HepG2 was determined as 3.94; in [3] it was 4.39; in the data set with HeLa it was 4.54; in the data set on PC-3 it was 4.07. Besides, the pIC50 in [2] is 4.68; in [4] it was 4.69; in data set [5] it was 4.64; in data set [6], 4.63; in data set [1], 4.03.

Source of the values: ChEMBL document CHEMBL3862019, “Synthesis of novel ethyl 2,4-disubstituted 8-(trifluoromethyl)pyrido[2',3':3,4]pyrazolo[1,5-a]pyrimidine-9-carboxylate derivatives as promising anticancer agents” (Bioorg Med Chem Lett, 2016).
